Measurements of several laboratories.
Lines come from different studies, so protocols differ.
TPR: Trypanothione reductase (TPR, Trypanosoma cruzi, UniProt P28593)
Aldo-keto reductase family 1 member A1: Aldo-keto reductase family 1 member A1 (Rattus norvegicus, UniProt P51635)
PTPN12: Tyrosine-protein phosphatase non-receptor type 12 (PTPN12, Homo sapiens, UniProt Q05209)
SLC6A2: Sodium-dependent noradrenaline transporter (SLC6A2, Homo sapiens, UniProt P23975)
GRM3: Metabotropic glutamate receptor 3 (GRM3, Homo sapiens, UniProt Q14832)
Dual specificity calcium/calmodulin-dependent 3',5'-cyclic nucleotide phosphodiesterase 1B: Dual specificity calcium/calmodulin-dependent 3',5'-cyclic nucleotide phosphodiesterase 1B (Homo sapiens, UniProt Q01064)
NPSR1: Neuropeptide S receptor (NPSR1, Homo sapiens, UniProt Q6W5P4)
MKNK2: MAP kinase-interacting serine/threonine-protein kinase 2 (MKNK2, Homo sapiens, UniProt Q9HBH9)

| SMILES | target | observed | action | technique | pH | setting | IC50 [µM] |
| --- | --- | --- | --- | --- | --- | --- | --- |
| ClCCOC1c2ccccc2CCc2ccccc21 | TPR | enzyme activity | inhibitor | absorbance |  |  | 29.7 |
| COc1ccc2nc(/N=C3/NC(=O)C(=Cc4ccccc4)S3)sc2c1 | Aldo-keto reductase family 1 member A1 | enzyme activity | inhibitor | absorbance | pH 7.2 |  | > 50 |
| Cc1ccc(C(O)Cn2c(=N)n(CCN3CCCCC3)c3ccccc32)cc1 (centres unmarked) | TPR | enzyme activity | inhibitor |  |  |  | ≤ 10 |
| Cc1ccc(C(=O)Nc2ccc(S(=O)(=O)O)c3cc(S(=O)(=O)O)cc(S(=O)(=O)O)c23)cc1NC(=O)c1cccc(NC(=O)Nc2cccc(C(=O)Nc3cc(C(=O)Nc4ccc(S(=O)(=O)O)c5cc(S(=O)(=O)O)cc(S(=O)(=O)O)c45)ccc3C)c2)c1 | PTPN12 | enzyme activity | inhibitor | fluorescence |  |  | 27 |
| CCN(CC)CCOc1ccc2c(c1)C(=O)c1cc(OCCN(CC)CC)ccc1-2 | Cholinesterase (BCHE, Homo sapiens, UniProt P06276) | enzyme activity | inhibitor |  |  |  | > 50 |
| Fc1ccc(C(c2ccc(F)cc2)c2nnnn2CCCCN2CCC(c3ccccc3)CC2)cc1 | SLC6A2 | transporter uptake | inhibitor |  |  |  | 0.675 |
| COc1ccc(-c2cc(C(N)=O)ncc2OCc2ccnc(OC)c2)c(F)c1 | GRM3 | ion flux | antagonist |  |  |  | > 10 |
| c1ccc(CCCN2CCNCC2)cc1 | TPR | enzyme activity | inhibitor | absorbance |  |  | 34.5 |
| COc1ccc(-c2cc(C(N)=O)ncc2OCc2ccc(OC)nc2)c(F)c1 | GRM3 | ion flux | antagonist |  |  |  | > 10 |
| Clc1ccc(C(c2ccccc2)c2nnnn2CCCCN2CCC(Cc3ccc(Cl)c(Cl)c3)CC2)cc1 (centres unmarked) | SLC6A2 | transporter uptake | inhibitor |  |  |  | 0.78 |
| O=C(O)c1cc(O)c2c(c1)[C@H]([C@H]1c3cc(C(=O)O)cc(O)c3C(=O)c3c(O[C@@H]4O[C@H](CO)[C@@H](O)[C@H](O)[C@H]4O)cccc31)c1cccc(O[C@@H]3O[C@H](CO)[C@@H](O)[C@H](O)[C@H]3O)c1C2=O | PTPN12 | enzyme activity | inhibitor |  |  |  | 0.2 |
| NC(=O)c1cccc(-c2cccc(OC(=O)NC3CCCCC3)c2)c1 | Cocaine esterase (CES2, Homo sapiens, UniProt O00748) | enzyme activity | inhibitor |  |  |  | 0.072 |
| COc1ccc(-c2cc(C(N)=O)ncc2OCc2cn(C)cn2)c(F)c1 | GRM3 | ion flux | antagonist |  |  |  | > 10 |
| O=C(O)C1=CC(=C(c2ccc(O)c(C(=O)O)c2)c2ccc(O)c(C(=O)O)c2)C=CC1=O | TPR | enzyme activity | inhibitor | absorbance |  |  | 0.176 |
| O=P(O)(O)OC[C@H]1O[C@@](CO)(OP(=O)(O)O)[C@@H](O)[C@@H]1O | Fructose-1,6-bisphosphatase 1 (Mus musculus, UniProt Q9QXD6) | enzyme activity | inhibitor |  |  |  | 1.69 |
| CCN(CC)CCn1c(=N)n(CC(O)c2ccc(Cl)c(Cl)c2)c2ccccc21 (centres unmarked) | TPR | enzyme activity | inhibitor |  |  |  | ≤ 10 |
| CSc1ccc(/C=C2/C(C)=C(CC(=O)O)c3cc(F)ccc32)cc1 | Dual specificity calcium/calmodulin-dependent 3',5'-cyclic nucleotide phosphodiesterase 1B | enzyme activity | inhibitor |  |  |  | > 100 |
| O=C1c2ccccc2C(=O)c2c(O)c(O)cc(O)c21 | PTPN12 | enzyme activity | inhibitor | fluorescence |  |  | 7 |
| c1ccc(CCC2CCN(CCCn3nnnc3C(c3ccccc3)c3ccccc3)CC2)cc1 | SLC6A2 | transporter uptake | inhibitor |  |  |  | 0.41 |
| COc1cccc(C2c3c(ncn(-c4ccc(F)cc4)c3=N)Oc3ccc4ccccc4c32)c1 (centres unmarked) | NPSR1 | calcium signal | antagonist |  |  |  | 3.48 |
| Fc1ccc(C(c2ccc(F)cc2)c2nnnn2CCCCN2CCC(Cc3ccc(Cl)c(Cl)c3)CC2)cc1 | SLC6A2 | transporter uptake | inhibitor |  |  |  | 0.521 |
| O=c1[nH]c(=S)n(Cc2ccc(Cl)cc2CNCC(F)(F)F)c2cc[nH]c12 | Myeloperoxidase (MPO, Homo sapiens, UniProt P05164) | enzyme activity | inhibitor |  |  |  | 0.035 |
| COc1ccc2nc(/N=C3/NC(=O)C(=Cc4cc(I)c(O)c(OC)c4)S3)sc2c1 | Aldo-keto reductase family 1 member A1 | enzyme activity | inhibitor | absorbance | pH 7.2 |  | > 50 |
| N=c1c2c(ncn1-c1ccccc1)Oc1ccc3ccccc3c1C2c1ccc2c(c1)CCO2 (centres unmarked) | NPSR1 | cAMP | antagonist | TR-FRET |  |  | 3.07 |
| O=S(=O)(Nc1nc2cc(Cl)ccc2o1)c1cc(Cl)ccc1Cl | Fructose-1,6-bisphosphatase 1 (Mus musculus, UniProt Q9QXD6, G27P) | enzyme activity | inhibitor |  |  |  | > 100 |
| NCCCc1ccccc1 | TPR | enzyme activity | inhibitor | absorbance |  |  | > 100 |
| COc1ccc(-c2cc(C(N)=O)ncc2OCc2cnc(OC)nc2)c(F)c1 | GRM3 | ion flux | antagonist |  |  |  | > 10 |

| SMILES | target | observed | action | technique | pH | setting | IC50 [µM] |
| --- | --- | --- | --- | --- | --- | --- | --- |
| COc1cccc(C2c3c(ncn(-c4ccccc4-c4ccccc4)c3=N)Oc3ccc4ccccc4c32)c1 (centres unmarked) | NPSR1 | cAMP | antagonist | TR-FRET |  |  | 38.7 |
| Clc1ccc2c(c1)N(CCCN1CCN(CCCc3ccccc3)CC1)c1ccccc1S2 | TPR | enzyme activity | inhibitor | absorbance |  |  | 0.75 |
| Nc1ncnc2c1C(c1ccccc1)c1c(ccc3ccccc13)O2 (centres unmarked) | NPSR1 | cAMP | antagonist | TR-FRET |  |  | 7.72 |
| C1CNCCN1 | TPR | enzyme activity | inhibitor | absorbance |  |  | > 100 |
| Cc1cnc(-c2ccc(-c3ccc(NC(=O)Nc4c(F)cc(F)cc4F)cc3F)c3c2C(=O)NC3)[nH]1 | Serine/threonine-protein kinase/endoribonuclease IRE2 (ERN2, Homo sapiens, UniProt Q76MJ5) | enzyme activity | inhibitor |  |  |  | 0.0148 |
| CO/N=C(\C(=O)N[C@@H]1C(=O)N2C(C(=O)O)=C(COC(C)=O)CS[C@H]12)c1csc(N)n1 | PTPN12 | enzyme activity | inhibitor | fluorescence |  |  | 70 |
| CCN(CC)CCn1c(=N)n(CC(=O)c2ccc(C)cc2)c2ccccc21 | TPR | enzyme activity | inhibitor |  |  |  | ≤ 10 |
| COc1ccc(-c2cc(C(N)=O)ncc2OCc2ccn(C)n2)c(F)c1 | GRM3 | ion flux | antagonist |  |  |  | > 10 |
| COc1ccc2c(Oc3ccc4c(C(=O)Nc5ccccc5N)cccc4c3)ccnc2c1 | Fibroblast growth factor receptor 1 (FGFR1, Homo sapiens, UniProt P11362) | enzyme activity | inhibitor |  |  |  | > 0.5 |
| N=c1n(CCOc2ccccc2)c2ccccc2n1CCN1CCCCC1 | TPR | enzyme activity | inhibitor |  |  |  | ≤ 10 |
| COc1ccc(-c2cc(C(N)=O)ncc2OCc2ccc(F)nc2)c(F)c1 | GRM3 | ion flux | antagonist |  |  |  | > 10 |
| COc1cccc(C2c3c(ncn(-c4cccc(C#N)c4)c3=N)Oc3ccc4ccccc4c32)c1 (centres unmarked) | NPSR1 | calcium signal | antagonist |  |  |  | 4.38 |
| OC[C@@H]1[C@@H](O)[C@H](O)[C@@H](O)[C@@H]2O[C@H]12 | bglA (Thermotoga maritima, UniProt Q08638) | enzyme activity | inhibitor |  | pH 6.8 | with preincubation | 0.37 |
| Clc1ccc(C(c2ccccc2)c2nnnn2CCCCN2CCC(CCCc3ccccc3)CC2)cc1 (centres unmarked) | SLC6A2 | transporter uptake | inhibitor |  |  |  | 0.232 |
| COc1ccc2nc(/N=C3/NC(=O)C(=Cc4ccc(O)c(OC)c4)S3)sc2c1 | Aldo-keto reductase family 1 member A1 | enzyme activity | inhibitor | absorbance | pH 7.2 |  | 0.61 |
| N=c1c2c(ncn1-c1ccccc1)Oc1ccc3ccccc3c1C2c1ccc2c(c1)OCCO2 (centres unmarked) | NPSR1 | cAMP | antagonist | TR-FRET |  |  | 3.07 |
| Cc1nn2c(-c3c(C)nn(C)c3-c3ccc(C(F)(F)F)cc3)nc(CO)c2c(=O)[nH]1 | Dual specificity calcium/calmodulin-dependent 3',5'-cyclic nucleotide phosphodiesterase 1B | enzyme activity | inhibitor |  |  |  | 5.26 |
| COc1ccccc1C1c2c(ncn(-c3ccccc3)c2=N)Oc2ccc3ccccc3c21 (centres unmarked) | NPSR1 | calcium signal | antagonist |  |  |  | 5.52 |
| CN1CCN(c2ccc(Nc3ncc4cc(C#N)c(=O)n(C5CCCC5)c4n3)cc2)CC1 | MKNK2 | enzyme activity | inhibitor |  |  |  | 4.41 |
| O=C(Oc1cc(O)cc2c1C[C@@H](OC(=O)c1cc(O)c(O)c(O)c1)[C@@H](c1cc(O)c(O)c(O)c1)O2)c1cc(O)c(O)c(O)c1 | PTPN12 | enzyme activity | inhibitor |  |  |  | 0.02 |
| COc1cccc(C2c3c(ncn(-c4ccccc4C)c3=N)Oc3ccc4ccccc4c32)c1 (centres unmarked) | NPSR1 | cAMP | antagonist | TR-FRET |  |  | 9.72 |
| CCN(CC)CCn1c(=N)n(CCOc2ccccc2)c2ccccc21 | TPR | enzyme activity | inhibitor |  |  |  | ≤ 10 |
| O=C1c2ccccc2-c2cccc3cccc1c23 | PTPN12 | enzyme activity | inhibitor |  |  |  | > 150 |
| c1ccc(CCC2CCN(CCCCn3nnnc3C(c3ccccc3)c3ccccc3)CC2)cc1 | SLC6A2 | transporter uptake | inhibitor |  |  |  | 0.274 |
| COc1cc(/C=C2\SC(=O)NC2=O)cc(F)c1OCCNc1nc2c(cnn2C2CCCC2)c(=O)[nH]1 | Dual specificity calcium/calmodulin-dependent 3',5'-cyclic nucleotide phosphodiesterase 1B | enzyme activity | inhibitor |  |  |  | 0.0151 |
| C=CC(=O)Nc1cc(Nc2nccc(Nc3cc(Cl)c(F)cc3C(C)(C)O)n2)c(OC)cc1N1CC[C@@H](N(C)C)C1 | MKNK2 | enzyme activity | inhibitor |  |  | with preincubation | 1.03 |
